# Compound activity (PubChem BioAssay)
# Only some compounds are listed: those with a hit (about 5.1% of all), similar ones and a draw of the others.
# APP 5'UTR act: activates APP 5'UTR luciferase reporter; SH-SY5Y APP 5'UTR luciferase reporter, luminescence; zero percent = DMSO vehicle wells; activation, % at 2 µM; 1% of 190,000 active;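 active = activation above a set limit, based on mean plus 3 SD of controls, cut at about 140% in these data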
# STAT1 blocker: STAT1 signaling inhibition | NIH 3T3 STAT1-luciferase reporter, IFN-gamma, luminescence | inhibition, % at 5.5 µM | 0.35% of 200,000 active | AID 920;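 active = inhibition above a set limit, the mean inhibition across all tested compounds plus 3 SD, cut at about 34% in these data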;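 also: 0% = IFN-gamma with DMSO and 100% = IFN-gamma with 300 µM nifuroxazide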
# STAT3 inh-1: reduces IL-6 driven STAT3 reporter signal; inhibition, % at 5.5 µM; AID 862; U3A cells, IL-6 STAT3-luciferase reporter, luminescence; host cell line lacks STAT1; 0.89% of 190,000 active;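 active = inhibition above the mean inhibition across all screened compounds plus 3 SD, cut at about 44% in these data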;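 also: 0% = DMSO only wells and 100% = 100 µM nifuroxazide control wells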
# STAT1 activator: activators of IFN-gamma induced STAT1 signaling. 2.6% of 200,000 active. activation (% of control), % at 5.5 µM. NIH 3T3 STAT1-luciferase reporter, luminescence; 100% = IFN-gamma alone, no compound;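 active = activation above the screen-wide mean activation plus 3 SD, cut at about 130% in these data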;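 also: raw ratio to IFN-gamma control signal so 100% means no change and 0% no light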
# STAT3 act: activators of IL-6 induced STAT3 signaling. U3A cells, IL-6 STAT3-luciferase reporter, luminescence; 100% = signal with IL-6 EC80 alone. activation (% of control), % at 5.6 µM. 0.91% of 190,000 active;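 active = activation above the screen-wide mean of compound activation plus 3 SD, cut at about 130% in these data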;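 also: 0% = background luminescence of wells with medium and substrate only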
#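 Test system: Human STAT1-deficient U3A cells with stable STAT3-luciferase reporter | Also added: Interleukin-6, 33 ng/mL | Timing: Compound pre-incubation 1 h before IL-6, then 6 h stimulation at 37 °C | Technique: Luciferase reporter luminescence | Read-out: Percent of IL-6-only median luminescence | Benchmarks: IL-6-only wells as 100% reference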
# NF-kB neuron act: raises NF-kB expression in human neuronal cells | NF-kB reporter expression; stronger effect = higher value | fold change at 12.5 µM | 1.6% of 190,000 active | AID 1239; in the data active = fold change above about 3.3
# STAT3 inh-2: STAT3 inhibition, confirmation assay; 45% of 1,200 active; U3A cells, IL-6 STAT3 luciferase reporter, luminescence; cell line lacks STAT1; inhibition, % at 5.7 µM; shares compounds with STAT3 inh-1;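 active = inhibition above the hit cutoff computed for the primary STAT3 screen, cut at about 44% in these data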;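 also: 0% = IL-6 plus DMSO and 100% = IL-6 plus nifuroxazide control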
# NFkB inh STAT3ct: counter-screen for STAT3 inhibitors: NF-kappaB inhibition; shares compounds with STAT3 inh-1; AID 1308; 36% of 1,200 active; HEK293T NF-kB luciferase reporter, TNF-alpha induced; inhibition, % at 5.7 µM;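 active = inhibition above the mean of solvent-only control wells plus 3 SD, cutoff set per campaign, cut at about 13% in these data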;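 also: 0% = TNF-alpha with DMSO and 100% = TNF-alpha with MG high control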
# STAT1 inh STAT3c: STAT1 inhibition in STAT3 inhibitor counter-screen. NIH 3T3 STAT1-luciferase reporter, IFN-gamma induced, luminescence. AID 1317. inhibition, % at 5.7 µM. shares compounds with STAT3 inh-1. 27% of 1,200 active;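 active = inhibition above the mean plus 3 SD of solvent-only control wells, limit set per screening run, cut at about 16% in these data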;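 also: 0% = DMSO with IFN-gamma and 100% = nifuroxazide control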
# * marks the source's active call; other numbers are inactive results; · = no result given.
SMILES,APP 5'UTR act,STAT1 blocker,STAT3 inh-1,STAT1 activator,STAT3 act,NF-kB neuron act,STAT3 inh-2,NFkB inh STAT3ct,STAT1 inh STAT3c
CCN(CC)C(=O)CNc1ccc(C(F)(F)F)cc1[N+](=O)[O-],9.3,9.4,0.4,90.8,100.7,1.22,·,·,·
O=C(Nc1ccc(-c2nc3ccccc3s2)cc1)C1=COCCO1,101.9,-29.6,53.7*,126.3,54.7,1.42,77.2*,59.8*,31.4*
O=C1C(C=NCc2ccncc2)=C(O)c2ccccc21,17.1,-5.1,-3.7,104.6,108.2,1.07,·,·,·
CCN(CC)C(=O)c1ccc(S(=O)(=O)N2CCC(c3nc4ccccc4s3)CC2)cc1,26.8,21.7,67.1*,83.7,45.8,0.85,50.9*,11.0,17.6*
CC(=O)N1CCc2cc(S(=O)(=O)Nc3cccc(C(F)(F)F)c3)ccc21,-21.2,20.8,43.5*,80.8,63.3,0.55,39.3,2.4,19.3*
Cc1cc(Br)ccc1OCC(=O)NNC(=O)c1cnccn1,-3.8,-0.2,26.2,100.2,80.5,0.86,·,·,·
O=C(Nc1ccc2c(c1)C(=O)N(CC1CCCO1)C2=O)c1ccc(Cl)c(Cl)c1 (stereo not given),0.2,-11.1,72.2*,110.2,41.1,1.1,61.6*,14.5*,-16.4
O=C(/C=C/Nc1ccc([N+](=O)[O-])cc1)c1ccc(Br)cc1,37.4,-6.9,11.2,106.2,92.7,1.54,·,·,·
CCOC(=O)c1cnc2c(cnn2C)c1NCCCn1ccnc1,-2.1,-5.8,3.1,102.6,101.4,1.14,·,·,·
CCCCC(=O)N/N=C(\C)c1cccc(NC(=O)C2CC2)c1,3.5,0.9,-1.4,101.4,99.1,1.09,·,·,·
Cc1ccc(S(=O)(=O)N(CC(=O)N/N=C/c2ccccc2C(=O)O)c2cc(Cl)cc(Cl)c2)cc1,10.8,-3.7,6.0,103.1,99.7,1.22,·,·,·
Cc1[nH]c2ccccc2c1/C=N/NC(=S)NCc1ccccc1,-6.9,4.8,22.2,94.2,86.3,1.05,·,·,·
COCC(=O)n1nc(-c2ccc(C)cc2)nc1NCc1ccc(F)cc1,31.4,-22.8,-1.7,117.9,105.5,1.12,·,·,·
CCOC(=O)C1CCCN(S(=O)(=O)c2ccc(S(=O)(=O)N(CC)CC)cc2)C1 (stereo not given),-23.3,31.2,77.9*,69.6,35.1,1.18,83.2*,33.6*,26.7*
CCOC(=O)c1cc2c(C)n(-c3ccc(C)cc3)c(C)c2ccc1=O,114.9,3.2,42.5,97.0,69.0,1.43,·,·,·
O=C(N/N=C/c1cccc(O)c1)c1ccc(COc2cccc3cccnc23)cc1,13.1,-10.2,-6.9,106.9,106.7,1.2,·,·,·
O=C(c1cccs1)c1ccc(-c2cccs2)s1,158.4*,24.8,60.7*,77.3,54.3,5.34*,20.5,-7.6,-77.4
N/C(=N\OC(=O)COc1ccc(Br)cc1Cl)c1ccccn1,193.0*,-27.7,57.1*,124.6,51.4,5.59*,-16.2,-45.8,-144.8
CCOc1ccc2nc(-c3ccccc3)[nH]c2c1,142.2*,-43.3,49.5*,139.3*,59.2,5.43*,22.2,-17.2,-109.7
COc1ccc(C(=O)Nn2c(SCC(=O)NCc3ccco3)nc3ccccc3c2=O)cc1,76.7,8.9,66.7*,92.9,47.8,0.85,34.4,23.7*,-50.4
Cc1csc(SCC(=O)c2cc(C)n(Cc3cccs3)c2C)n1,120.1,39.9*,78.7*,75.0,34.7,0.73,51.7*,24.0*,-26.0
CC(=O)c1sc(NC(=O)c2ccco2)nc1-c1ccccc1,28.4,-5.3,6.2,104.8,102.4,1.68,·,·,·
COc1ccc(Cl)cc1NC(=O)C1CCCO1 (stereo not given),-11.6,0.5,7.2,99.5,97.2,1.05,·,·,·
CCn1cc(C(=O)N2CCN(c3ccc(OC)cc3)CC2)c(=O)c2cc(S(=O)(=O)N3CCCCC3)ccc21,8.6,6.3,-8.6,92.5,110.5,0.94,·,·,·
O=C(N/N=C/c1ccccn1)c1cccc([N+](=O)[O-])c1,-1.8,-14.7,-4.1,114.4,105.5,0.78,·,·,·
SMILES,APP 5'UTR act,STAT1 blocker,STAT3 inh-1,STAT1 activator,STAT3 act,NF-kB neuron act,STAT3 inh-2,NFkB inh STAT3ct,STAT1 inh STAT3c
CC(=O)O[C@@H]1[C@@]2(C)O[C@H]2CC[C@]23O[C@H]2[C@H](OC3=O)C2=C(C)C(=O)O[C@@]21O,6.5,-0.7,-2.8,100.6,99.9,1.31,·,·,·
Cc1cccc(Cn2c(NCCO)nc3c2c(=O)n(C)c(=O)n3C)c1,8.6,18.6,52.0*,83.0,59.9,0.87,34.7,9.6,19.6*
Cc1nn(Cc2ccc(Cl)cc2Cl)c(C)c1NC(=O)C1C2CCC(O2)C1C(=O)O (stereo not given),-6.4,17.3,47.2*,91.1,62.9,0.95,26.8,4.2,9.7
CCOc1ccc(NCc2ccccc2OCc2cccc(F)c2)cc1,21.7,-1.4,22.1,101.2,81.8,0.95,·,·,·
Cc1ccc(CNC(=O)c2cc3c(C)nc4ccccc4c3o2)cc1,-6.8,22.9,54.5*,79.5,58.7,0.42,42.8,8.7,23.6*
Cc1ccnc(SCC(=O)Nc2sc3c(c2C#N)CCCC3)n1,0.8,14.8,71.9*,86.2,39.3,0.73,56.9*,15.3*,16.9*
O=C(CCCCCN1C(=O)c2ccccc2C1=O)Nc1ccc2c(c1)OCCO2,0.2,6.4,11.4,94.1,88.4,1.07,·,·,·
O=C(/C=C/c1ccc(Cl)cc1)Nc1nccs1,183.9*,-10.0,43.6*,108.9,66.9,8.47*,2.1,-26.3,-163.5
Nc1ccc(-c2cnc(-c3ccc(N)cc3)nc2)cc1,126.0,-40.2,48.9*,137.4*,58.5,4.77*,5.4,-33.2,-105.9
O=C(NCCCO)C(=O)NCc1ccncc1,24.2,-1.1,8.0,99.1,100.5,1.15,·,·,·
CCOc1ccccc1/C=C(/NC(=O)c1ccccc1)C(=O)N(CC)CC,-5.5,5.0,8.9,95.6,94.4,1.14,·,·,·
O=C(CSc1nnc(-c2cccnc2)s1)Nc1ccnc2ccccc12,9.6,19.7,72.2*,82.0,37.3,0.6,82.2*,21.6*,18.1*
CCOC(=O)c1sc2nc(N3CCOCC3)c3c(c2c1N)CC(C(C)C)OC3 (stereo not given),-10.9,-1.0,30.8,100.0,80.9,1.24,·,·,·
CCCc1ccc(-c2cc(C(=O)N/N=C/c3ccc([N+](=O)[O-])o3)c3ccccc3n2)cc1,62.2,24.0,47.7*,78.0,59.9,2.8,8.6,5.2,-17.4
CCn1c2ccccc2c2cc(NC(=O)c3cc(OC)c(OC)c(OC)c3)ccc21,-7.5,-3.3,-8.1,103.0,116.0,3.25,·,·,·
Cc1cc(OCC(=O)Nc2ccncc2)ccc1Br,1.9,0.9,57.1*,99.2,55.9,0.97,52.4*,-3.8,0.2
O=C(NCc1cccnc1)c1ccc(-c2cc3ccccc3oc2=O)cc1,71.0,3.7,45.5*,94.0,65.5,1.77,21.2,-7.4,-17.9
COc1cc2c(cc1NC(=O)CC1SC(N3CCCC3)=NC1=O)oc1ccccc12 (stereo not given),14.2,-0.6,14.8,100.6,91.5,0.67,·,·,·
